# Source: ChEMBL document CHEMBL1806414, “Synthesis and anticonvulsant activity of 7-phenyl-6,7-dihydro-[1,2,4]triazolo[1,5-a]pyrimidin-5(4H)-ones and their derivatives” (Eur J Med Chem, 2011)
# Active and inactive are the calls of the source. The rule behind the calls is not given here.
# Tests used:
# Mus musculus [1] = organism: Mus musculus; experiment: Protective index, ratio of TD50 for neurotoxicity in Kunming mouse to ED50 for inhibition of MES-induced seizures in Kunming mouse; assay type: functional
# [2] = Neurotoxicity in ip dosed Kunming mouse by rotarod test; assay type: toxicity, organism-based; settings: in vivo
# Procedure, shortened: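 Phase-II rotarod test in KunMing mice trained on a 3.2 cm rod at 10 rpm, DMSO vehicle. Groups of 10 mice got graded i.p. doses until at least three points fell within 10–90% minimal neurotoxicity, giving the median toxic dose.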
# Mus musculus [3] = experiment: Anticonvulsant activity against maximal electric shock-induced seizures in ip dosed Kunming mouse assessed as median effective dose; assay type: functional
# Procedure, shortened: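 Phase-II MES test in KunMing mice (18–22 g), DMSO vehicle, corneal electrode stimulus 0.2 s. Groups of 10 mice got a range of i.p. doses until at least three points fell within 10–90% seizure protection, giving the median effective dose. Endpoint is abolition of tonic hind-leg extension.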
# Mus musculus [4] = experiment: Neurotoxicity in Kunming mouse at 300 mg/kg, ip after 4 hrs; assay type: toxicity, organism-based; parameters: dose 300 mg/kg, route intraperitoneal; settings: in vivo
# Procedure, shortened: (§1)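 Rotarod neurotoxicity in KunMing mice (18–22 g) trained on a 3.2 cm diameter rod at 10 rpm. Compounds in DMSO were given i.p. at 30, 100 and 300 mg/kg, three mice per dose, and tested at 0.5 h and 4 h after dosing.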
# Mus musculus [5] = experiment: Neurotoxicity in Kunming mouse at 100 mg/kg, ip after 4 hrs; assay type: toxicity, organism-based; parameters: dose 100 mg/kg, route intraperitoneal; settings: in vivo; procedure, shortened: as §1
# Mus musculus [6] = experiment: Neurotoxicity in Kunming mouse at 100 mg/kg, ip after 0.5 hrs; assay type: toxicity, organism-based; parameters: dose 100 mg/kg, route intraperitoneal; settings: in vivo; procedure, shortened: as §1
# Mus musculus [7] = experiment: Anticonvulsant activity in Kunming mouse assessed as protection against maximal electric shock-induced seizures at 300 mg/kg, ip measured after 4 hrs; assay type: functional, organism-based; parameters: dose 300 mg/kg
# Procedure, shortened: (§2)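 KunMing mice (18–22 g), compounds dissolved in DMSO, given i.p. at 30, 100 and 300 mg/kg, three mice per dose. Current applied through corneal electrodes for 0.2 s at 0.5 h and 4 h after dosing. Protection is abolition of tonic hind-leg extension, scored as protected/tested.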
# Mus musculus [8] = experiment: Anticonvulsant activity in Kunming mouse assessed as protection against maximal electric shock-induced seizures at 100 mg/kg, ip measured after 4 hrs; assay type: functional, organism-based; parameters: dose 100 mg/kg; procedure, shortened: as §2
# Mus musculus [9] = experiment: Anticonvulsant activity in Kunming mouse assessed as protection against maximal electric shock-induced seizures at 30 mg/kg, ip measured after 4 hrs; assay type: functional, organism-based; parameters: dose 30 mg/kg; procedure, shortened: as §2
# Mus musculus [10] = experiment: Anticonvulsant activity in Kunming mouse assessed as protection against maximal electric shock-induced seizures at 300 mg/kg, ip measured after 0.5 hrs; assay type: functional, organism-based; parameters: dose 300 mg/kg; procedure, shortened: as §2
# Mus musculus [11] = experiment: Anticonvulsant activity in Kunming mouse assessed as protection against maximal electric shock-induced seizures at 100 mg/kg, ip measured after 0.5 hrs; assay type: functional, organism-based; parameters: dose 100 mg/kg; procedure, shortened: as §2
# Mus musculus [12] = experiment: Neurotoxicity in Kunming mouse at 300 mg/kg, ip after 0.5 hrs; assay type: toxicity, organism-based; parameters: dose 300 mg/kg, route intraperitoneal; settings: in vivo; procedure, shortened: as §1
# Mus musculus [13] = experiment: Anticonvulsant activity in Kunming mouse assessed as protection against maximal electric shock-induced seizures at 30 mg/kg, ip measured after 0.5 hrs; assay type: functional, organism-based; parameters: dose 30 mg/kg; procedure, shortened: as §2
SMILES,Ratio TD50/ED50 (Mus musculus [1]),TD50 [2],ED50 (Mus musculus [3]),Activity (Mus musculus [4]),Activity (Mus musculus [5]),Activity (Mus musculus [6]),Activity (Mus musculus [7]),Activity (Mus musculus [8]),Activity (Mus musculus [9]),Activity (Mus musculus [10]),Activity (Mus musculus [11]),Activity (Mus musculus [12]),Activity (Mus musculus [13])
O=C1CC(c2ccccc2F)n2ncnc2N1 (centres undefined),14.4,456 mg/kg,31.7 mg/kg,Non-toxic,Non-toxic,Non-toxic,inactive,inactive,inactive,Active,Active,,
O=C1CC(c2ccccc2)n2nccc2N1 (centres undefined),2.5,118 mg/kg,47.3 mg/kg,Non-toxic,Non-toxic,,inactive,inactive,inactive,Active,Active,Toxic,
O=C1CC(c2ccccc2)n2ncnc2N1Cc1ccccc1 (centres undefined),,,,,,,inactive,inactive,inactive,,,,inactive
O=C1CC(c2ccccc2Cl)n2c(nc3ccccc32)N1 (centres undefined),,,,,,,inactive,inactive,inactive,inactive,inactive,,inactive
O=C1CC(c2ccccc2Cl)n2ncnc2N1 (centres undefined),18.2,465 mg/kg,25.5 mg/kg,Non-toxic,Non-toxic,Non-toxic,inactive,inactive,inactive,Active,Active,,Active
CCC1(c2ccccc2)C(=O)NC(=O)NC1=O [PHENOBARBITAL],,,21.8 mg/kg,,,,,,,,,,
O=C1CC(c2ccccc2Br)n2ccnc2N1 (centres undefined),,,,,,,inactive,inactive,inactive,Active,,,inactive
O=C1CC(c2ccccc2Br)n2c(nc3ccccc32)N1 (centres undefined),,,,,,,inactive,inactive,inactive,inactive,inactive,,inactive
O=C1CC(c2ccccc2Br)n2nccc2N1 (centres undefined),3.4,132 mg/kg,39.4 mg/kg,Non-toxic,Non-toxic,,inactive,inactive,inactive,Active,Active,Toxic,inactive
O=C1CC(c2ccc(F)cc2)n2ncnc2N1 (centres undefined),,,,,,,inactive,inactive,inactive,,inactive,,inactive
O=C1CC(c2ccccc2)n2c(nc3ccccc32)N1 (centres undefined),,,,,,,inactive,inactive,inactive,inactive,inactive,,inactive
CCCCCCN1C(=O)CC(c2ccccc2)n2ncnc21 (centres undefined),,,,,,,inactive,inactive,inactive,,,,inactive
O=C1CC(c2ccccc2)n2ncnc2N1 (centres undefined),10.5,548 mg/kg,51.9 mg/kg,Non-toxic,Non-toxic,Non-toxic,inactive,inactive,inactive,Active,Active,,inactive
O=C1CC(c2ccccc2F)n2ccnc2N1 (centres undefined),4.4,387 mg/kg,88 mg/kg,Non-toxic,Non-toxic,Non-toxic,inactive,inactive,inactive,Active,Active,,inactive
O=C1CC(c2ccccc2Cl)n2ccnc2N1 (centres undefined),,,,,,,inactive,inactive,inactive,Active,,,inactive
O=C1CC(c2cccc(Cl)c2)n2ncnc2N1 (centres undefined),11.2,528 mg/kg,47.3 mg/kg,Non-toxic,Non-toxic,Non-toxic,inactive,inactive,inactive,Active,Active,,inactive
COc1ccc(C2CC(=O)Nc3ncnn32)cc1 (centres undefined),,,,,,,inactive,inactive,inactive,,inactive,,inactive
COc1ccccc1C1CC(=O)Nc2ncnn21 (centres undefined),,,,,,,inactive,inactive,inactive,,inactive,,inactive
Cc1ccc(C2CC(=O)Nc3ncnn32)cc1 (centres undefined),,,,,,,inactive,inactive,inactive,Active,,,inactive
O=C1CC(c2cccc(C(F)(F)F)c2)n2ncnc2N1 (centres undefined),2.9,158 mg/kg,54.8 mg/kg,Non-toxic,Non-toxic,,inactive,inactive,inactive,Active,Active,Toxic,inactive
CN1C(=O)CC(c2ccccc2)n2ncnc21 (centres undefined),,,,,,,inactive,inactive,inactive,Active,,,inactive
O=C1CC(c2ccccc2F)n2c(nc3ccccc32)N1 (centres undefined),,,,,,,inactive,inactive,inactive,inactive,inactive,,inactive
O=C1CC(c2ccc(Cl)cc2)n2ncnc2N1 (centres undefined),,,,,,,inactive,inactive,inactive,Active,,,inactive
O=C1CC(c2ccc(Br)cc2)n2ncnc2N1 (centres undefined),,,,,,,inactive,inactive,inactive,,inactive,,inactive
O=C1CC(c2cccc(F)c2)n2ncnc2N1 (centres undefined),,,,,,,inactive,inactive,inactive,,inactive,,inactive
O=C1CC(c2ccc(Cl)cc2Cl)n2ncnc2N1 (centres undefined),,,,,,,inactive,inactive,inactive,inactive,inactive,,inactive
O=C1CC(c2ccccc2F)n2nccc2N1 (centres undefined),2.5,118 mg/kg,47.3 mg/kg,Non-toxic,Non-toxic,,inactive,inactive,inactive,Active,Active,Toxic,
